Assay results from ChEMBL document CHEMBL1154934, “Identification of piperazine-bisamide GHSR antagonists for the treatment of obesity” (Bioorg Med Chem Lett, 2010).

Legend:
[1] = molecular target: T1, Growth hormone secretagogue receptor type 1 (Homo sapiens, UniProt Q92847); assay: Antagonist activity at human GHSR expressed in CHOK1 cells assessed as inhibition of ghrelin-induced intracellular calcium flux by aequorin flash luminescence assay; format: functional, cell-based, CHO-K1
In short: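 Aequorin flash luminescence in CHO-K1 cells stably co-expressing human ghrelin receptor and aequorin. […] IC50 values are means of three determinations.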

[2] = molecular target: Growth hormone secretagogue receptor type 1 (Rattus norvegicus) (UniProt O08725); assay: (§1) Inhibition of rat GHSR expressed in CHOK1 cells assessed as inhibition of ghrelin-induced intracellular calcium flux by aequorin flash luminescence assay; format: functional, cell-based; conditions: CHO-K1
Growth hormone secretagogue receptor type 1 (Rattus norvegicus), sequence (O08725 whole entry): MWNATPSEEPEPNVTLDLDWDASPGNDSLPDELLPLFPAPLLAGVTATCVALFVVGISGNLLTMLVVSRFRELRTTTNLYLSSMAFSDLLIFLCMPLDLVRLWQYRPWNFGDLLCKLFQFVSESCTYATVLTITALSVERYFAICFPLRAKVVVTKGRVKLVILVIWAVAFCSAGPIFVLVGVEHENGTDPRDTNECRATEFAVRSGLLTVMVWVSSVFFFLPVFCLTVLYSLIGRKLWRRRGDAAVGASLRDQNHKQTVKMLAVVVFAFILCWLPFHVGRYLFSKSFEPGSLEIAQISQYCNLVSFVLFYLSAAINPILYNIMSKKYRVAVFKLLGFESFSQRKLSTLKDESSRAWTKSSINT

[3] = Mean residence time in mouse at 0.5 mg/kg, iv; format: ADME, organism-based; parameters: dose 0.5 mg/kg, route intravenous; conditions: in vivo
In short: (§2)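 Mice dosed intravenously at 0.5 mg/kg. Clearance, MRT and Vdss derived from plasma pharmacokinetics.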

[4] = Clearance in mouse at 0.5 mg/kg, iv; format: ADME, organism-based; parameters: dose 0.5 mg/kg, route intravenous; conditions: in vivo; in short: as §2
[5] = Metabolic stability in human liver microsomes assessed as compound remaining at 1 uM after 30 mins; format: ADME, Microsome; conditions: read-out: Stability
In short: (§3)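 Compound incubated at 1.0 µM initial concentration with rat or human liver microsomes for 30 min. Percentage of compound remaining determined.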

[6] = Inhibition of rat ghrelin-stimulated growth hormone release from Sprague-Dawley rat pituitary cells pretreated for 10 mins before rat ghrelin challenge measured after 20 mins by RIA assay; format: functional, cell-based; conditions: Pituitary gland cell
In short: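 Primary pituitary cells from 6–8-week-old male SD rats cultured 3 days at 37 °C, then washed in DMEM/20 mM Hepes/0.3% BSA buffer. Compound pretreatment for 10 min, then co-incubation with rat ghrelin (0.2 µM) plus compound for another 20 min. GH release measured and IC50 derived. Means of three determinations.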

[7] = Volume of distribution at steady state in mouse at 0.5 mg/kg, iv; format: ADME, organism-based; parameters: dose 0.5 mg/kg, route intravenous; conditions: in vivo, read-out: Vdss; in short: as §2
[8] = Fraction unbound in mouse plasma; format: ADME, cell-free
[9] = Ratio of brain AUC to plasma AUC in mdr1a knockout mouse; format: ADME, cell-free; conditions: brain and plasma
MDCK = assay: Ratio of apparent permeability from basolateral to apical over apical to basolateral side of MDCK cells expressing human MDR1; conditions: dog
[10] = Ratio of brain AUC to plasma AUC in FVB mouse; format: ADME, cell-free; conditions: brain and plasma
[11] = molecular target: Growth hormone secretagogue receptor type 1 (Rattus norvegicus) (UniProt O08725); assay: Agonist activity at rat GHSR expressed in CHO cells assessed as increase in ghrelin-induced [3H]IP accumulation at 10 uM after 1 hr by scintillation counting relative to ghrelin; format: functional, cell-based
In short: (§4)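 CHO cells stably expressing human or rat GHSR labelled 12 h with 3H-inositol (1 µCi/mL in DMEM), then exposed to ghrelin or compound at 37 °C for 1.0 h. Lysis with 20 mM formic acid, 4 °C, 4 h. Extract taken onto SPA beads, 12 h in the dark, then radioactivity counted. IP accumulation expressed as % of maximal ghrelin response at 10, 1.0 and 0.1 µM.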

[12] = Fraction unbound in rat plasma; format: ADME, cell-free
[13] = Metabolic stability in rat liver microsomes assessed as compound remaining at 1 uM after 30 mins; format: ADME, Microsome; conditions: read-out: Stability; in short: as §3
[14] = molecular target: T1, Growth hormone secretagogue receptor type 1; assay: Agonist activity at human GHSR expressed in CHO cells assessed as increase in ghrelin-induced [3H]IP accumulation at 10 uM after 1 hr by scintillation counting relative to ghrelin; format: functional, cell-based; in short: as §4
[15] = molecular target: Sodium-dependent noradrenaline transporter (Homo sapiens, UniProt P23975); assay: Inhibition of NET
[16] = molecular target: 5-hydroxytryptamine receptor 2A (Homo sapiens, UniProt P28223); assay: Inhibition of 5HT2A (receptor)
Histamine H2 receptor = Histamine H2 receptor (Homo sapiens, UniProt P25021); assay: Inhibition of histamine H2 receptor
Histamine H2 receptor, sequence (P25021 whole entry): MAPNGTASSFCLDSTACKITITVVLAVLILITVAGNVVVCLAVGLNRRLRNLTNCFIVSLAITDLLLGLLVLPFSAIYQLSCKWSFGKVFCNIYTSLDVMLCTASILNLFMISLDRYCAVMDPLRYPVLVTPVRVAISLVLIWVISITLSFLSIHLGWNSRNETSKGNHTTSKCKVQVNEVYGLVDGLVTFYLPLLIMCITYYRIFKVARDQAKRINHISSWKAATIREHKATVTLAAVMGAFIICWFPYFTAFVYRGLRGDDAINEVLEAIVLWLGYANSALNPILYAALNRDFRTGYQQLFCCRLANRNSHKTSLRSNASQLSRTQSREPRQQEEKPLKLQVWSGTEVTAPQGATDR

[17] = molecular target: Sodium-dependent dopamine transporter (Homo sapiens, UniProt Q01959); assay: Inhibition of DAT
Sodium-dependent dopamine transporter, sequence (Q01959 whole entry): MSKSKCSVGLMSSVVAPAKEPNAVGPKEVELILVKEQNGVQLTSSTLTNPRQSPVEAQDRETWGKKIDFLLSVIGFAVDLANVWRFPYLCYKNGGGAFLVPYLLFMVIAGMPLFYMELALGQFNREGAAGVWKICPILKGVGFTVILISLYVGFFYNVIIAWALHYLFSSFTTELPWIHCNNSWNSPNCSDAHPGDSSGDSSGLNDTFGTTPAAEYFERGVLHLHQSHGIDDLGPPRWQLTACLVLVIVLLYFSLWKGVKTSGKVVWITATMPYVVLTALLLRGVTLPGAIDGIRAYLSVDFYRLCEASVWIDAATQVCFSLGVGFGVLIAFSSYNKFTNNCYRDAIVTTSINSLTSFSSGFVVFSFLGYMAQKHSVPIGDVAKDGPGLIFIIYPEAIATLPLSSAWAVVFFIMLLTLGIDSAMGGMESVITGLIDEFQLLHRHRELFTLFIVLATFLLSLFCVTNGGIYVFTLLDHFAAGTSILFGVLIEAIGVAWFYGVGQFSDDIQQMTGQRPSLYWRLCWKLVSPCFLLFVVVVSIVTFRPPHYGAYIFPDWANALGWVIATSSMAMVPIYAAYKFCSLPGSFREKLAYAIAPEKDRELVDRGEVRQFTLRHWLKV

[18] = molecular target: T2, 5-hydroxytryptamine receptor 2C (Homo sapiens, UniProt P28335); assay: Inhibition of 5HT2C (receptor)
T2 sequence (P28335 whole entry): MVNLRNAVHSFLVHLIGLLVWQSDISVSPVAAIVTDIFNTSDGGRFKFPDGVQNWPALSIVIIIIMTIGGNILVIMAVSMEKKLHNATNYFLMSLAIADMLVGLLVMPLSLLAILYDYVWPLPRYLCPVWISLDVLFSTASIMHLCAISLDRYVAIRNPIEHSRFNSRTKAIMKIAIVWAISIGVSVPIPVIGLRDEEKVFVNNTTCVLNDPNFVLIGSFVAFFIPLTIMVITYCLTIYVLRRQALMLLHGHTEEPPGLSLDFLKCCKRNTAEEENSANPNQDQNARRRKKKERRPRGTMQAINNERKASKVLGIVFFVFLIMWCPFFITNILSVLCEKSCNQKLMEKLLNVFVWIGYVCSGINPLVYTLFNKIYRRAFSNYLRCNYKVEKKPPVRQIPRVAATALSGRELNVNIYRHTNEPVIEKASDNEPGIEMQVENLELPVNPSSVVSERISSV

D(3) dopamine receptor = D(3) dopamine receptor (Homo sapiens, UniProt P35462); assay: Inhibition of dopamine D3 receptor
D(3) dopamine receptor, sequence (P35462 whole entry): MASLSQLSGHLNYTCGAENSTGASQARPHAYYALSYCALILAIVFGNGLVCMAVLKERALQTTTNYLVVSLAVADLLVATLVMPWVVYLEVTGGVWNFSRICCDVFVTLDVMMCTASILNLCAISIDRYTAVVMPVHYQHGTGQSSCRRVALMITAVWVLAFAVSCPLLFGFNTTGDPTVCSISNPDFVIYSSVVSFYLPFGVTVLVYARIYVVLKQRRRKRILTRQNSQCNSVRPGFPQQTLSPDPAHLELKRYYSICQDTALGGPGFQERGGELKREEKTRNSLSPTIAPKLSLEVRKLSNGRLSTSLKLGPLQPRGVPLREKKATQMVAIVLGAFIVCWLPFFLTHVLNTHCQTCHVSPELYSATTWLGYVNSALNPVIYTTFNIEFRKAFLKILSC

[19] = molecular target: Sodium-dependent serotonin transporter (Homo sapiens, UniProt P31645); assay: Inhibition of SERT
Sodium-dependent serotonin transporter, sequence (P31645 whole entry): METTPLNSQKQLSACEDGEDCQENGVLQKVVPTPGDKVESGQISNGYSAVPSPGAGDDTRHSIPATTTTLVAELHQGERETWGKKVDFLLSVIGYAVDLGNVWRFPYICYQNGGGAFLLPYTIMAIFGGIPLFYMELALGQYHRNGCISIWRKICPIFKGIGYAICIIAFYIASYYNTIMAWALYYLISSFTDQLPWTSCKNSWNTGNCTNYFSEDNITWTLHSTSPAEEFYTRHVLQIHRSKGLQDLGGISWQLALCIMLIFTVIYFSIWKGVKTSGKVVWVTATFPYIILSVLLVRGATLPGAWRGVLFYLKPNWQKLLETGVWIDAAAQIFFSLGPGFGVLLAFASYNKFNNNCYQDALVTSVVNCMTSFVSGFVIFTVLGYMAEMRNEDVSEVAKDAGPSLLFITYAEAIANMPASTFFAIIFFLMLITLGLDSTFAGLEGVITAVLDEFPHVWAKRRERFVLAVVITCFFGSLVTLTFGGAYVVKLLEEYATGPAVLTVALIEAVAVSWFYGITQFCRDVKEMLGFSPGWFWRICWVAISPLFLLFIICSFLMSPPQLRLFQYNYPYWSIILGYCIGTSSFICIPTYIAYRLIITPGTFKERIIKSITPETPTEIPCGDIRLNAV

D(2) dopamine receptor = D(2) dopamine receptor (Homo sapiens, UniProt P14416); assay: Inhibition of dopamine D2 receptor
D(2) dopamine receptor, sequence (P14416 whole entry): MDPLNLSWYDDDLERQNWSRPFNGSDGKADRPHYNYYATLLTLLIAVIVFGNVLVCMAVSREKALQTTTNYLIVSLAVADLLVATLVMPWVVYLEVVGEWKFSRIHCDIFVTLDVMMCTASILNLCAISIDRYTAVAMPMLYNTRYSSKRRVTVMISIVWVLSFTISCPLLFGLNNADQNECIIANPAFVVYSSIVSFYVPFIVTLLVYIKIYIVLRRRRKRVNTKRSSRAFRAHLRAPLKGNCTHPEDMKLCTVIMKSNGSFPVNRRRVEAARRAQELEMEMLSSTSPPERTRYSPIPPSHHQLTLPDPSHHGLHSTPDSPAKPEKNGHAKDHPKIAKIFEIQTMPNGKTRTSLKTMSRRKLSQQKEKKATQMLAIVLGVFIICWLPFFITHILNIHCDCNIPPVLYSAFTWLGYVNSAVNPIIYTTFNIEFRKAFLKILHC

[20] = molecular target: T3, Alpha-2A adrenergic receptor (Homo sapiens, UniProt P08913); assay: Inhibition of alpha2A adrenergic receptor
T3 sequence (P08913 whole entry): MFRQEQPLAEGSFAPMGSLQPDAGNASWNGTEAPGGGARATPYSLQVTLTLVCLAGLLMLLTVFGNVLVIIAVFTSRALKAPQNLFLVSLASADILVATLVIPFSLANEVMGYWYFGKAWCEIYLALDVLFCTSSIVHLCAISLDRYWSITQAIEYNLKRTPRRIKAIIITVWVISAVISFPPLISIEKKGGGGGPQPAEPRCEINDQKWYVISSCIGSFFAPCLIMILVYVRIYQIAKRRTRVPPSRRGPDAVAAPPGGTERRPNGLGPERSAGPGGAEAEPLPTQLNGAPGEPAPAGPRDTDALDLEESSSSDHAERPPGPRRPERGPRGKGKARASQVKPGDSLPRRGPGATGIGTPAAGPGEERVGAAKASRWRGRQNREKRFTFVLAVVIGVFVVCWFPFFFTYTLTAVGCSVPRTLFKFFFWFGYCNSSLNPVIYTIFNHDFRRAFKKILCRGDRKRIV

[21] = Induction of growth hormone release from Sprague-Dawley rat pituitary cells at 1 uM after 20 mins by RIA assay relative to ghrelin; format: functional, Pituitary gland cell
In short: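 Pituitary cells from 6–8-week-old male SD rats plated on poly-D-lysine and cultured 3 days at 37 °C. Washed with DMEM assay buffer (20 mM Hepes, 0.3% BSA) and held 5 min at 37 °C. Treated with rat ghrelin or compound for 20 min, then GH release measured as % of maximal ghrelin response. Means of three determinations.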

Mu-type opioid receptor = Mu-type opioid receptor (Homo sapiens, UniProt P35372); assay: Inhibition of mu opioid receptor
Mu-type opioid receptor, sequence (P35372 whole entry): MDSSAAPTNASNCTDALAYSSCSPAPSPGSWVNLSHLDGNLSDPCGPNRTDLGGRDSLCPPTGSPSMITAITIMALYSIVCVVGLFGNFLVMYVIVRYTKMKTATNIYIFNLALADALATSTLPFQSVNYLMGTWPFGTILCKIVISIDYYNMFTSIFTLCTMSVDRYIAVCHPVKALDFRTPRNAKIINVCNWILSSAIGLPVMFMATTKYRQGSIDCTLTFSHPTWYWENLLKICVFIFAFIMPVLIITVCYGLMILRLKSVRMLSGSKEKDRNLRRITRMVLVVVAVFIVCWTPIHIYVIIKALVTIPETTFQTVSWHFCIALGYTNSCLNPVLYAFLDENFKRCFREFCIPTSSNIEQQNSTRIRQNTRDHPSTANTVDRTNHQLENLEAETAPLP

[22] = molecular target: Kappa-type opioid receptor (Homo sapiens, UniProt P41145); assay: Inhibition of kappa opioid receptor
Kappa-type opioid receptor, sequence (P41145 whole entry): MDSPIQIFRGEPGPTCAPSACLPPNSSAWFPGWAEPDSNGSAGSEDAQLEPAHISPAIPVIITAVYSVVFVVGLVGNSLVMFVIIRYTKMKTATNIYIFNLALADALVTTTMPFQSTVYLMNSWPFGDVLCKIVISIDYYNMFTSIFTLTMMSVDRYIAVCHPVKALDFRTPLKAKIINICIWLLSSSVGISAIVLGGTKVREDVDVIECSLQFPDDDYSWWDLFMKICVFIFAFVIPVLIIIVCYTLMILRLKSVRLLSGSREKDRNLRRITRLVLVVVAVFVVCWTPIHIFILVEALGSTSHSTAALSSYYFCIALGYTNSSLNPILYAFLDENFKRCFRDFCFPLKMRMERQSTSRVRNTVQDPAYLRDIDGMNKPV

[23] = molecular target: Muscarinic acetylcholine receptor M3 (Homo sapiens, UniProt P20309); assay: Inhibition of muscarinic M3 receptor
Muscarinic acetylcholine receptor M3, sequence (P20309 whole entry): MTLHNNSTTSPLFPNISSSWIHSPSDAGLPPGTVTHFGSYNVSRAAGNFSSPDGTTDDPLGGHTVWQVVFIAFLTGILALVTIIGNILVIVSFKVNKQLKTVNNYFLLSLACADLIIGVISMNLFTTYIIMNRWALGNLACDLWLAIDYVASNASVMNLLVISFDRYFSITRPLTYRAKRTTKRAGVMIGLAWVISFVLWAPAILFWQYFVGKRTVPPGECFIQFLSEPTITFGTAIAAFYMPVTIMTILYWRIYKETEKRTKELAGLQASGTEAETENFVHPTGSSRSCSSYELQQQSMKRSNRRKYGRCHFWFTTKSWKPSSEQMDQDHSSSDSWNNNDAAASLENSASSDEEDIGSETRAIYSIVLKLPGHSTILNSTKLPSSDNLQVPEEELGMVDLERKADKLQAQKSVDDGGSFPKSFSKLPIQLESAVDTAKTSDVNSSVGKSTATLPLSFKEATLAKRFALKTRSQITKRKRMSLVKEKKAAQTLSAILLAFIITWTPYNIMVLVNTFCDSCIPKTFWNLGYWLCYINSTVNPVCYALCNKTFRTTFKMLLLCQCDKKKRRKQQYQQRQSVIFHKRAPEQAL

[24] = molecular target: Voltage-gated inwardly rectifying potassium channel KCNH2 (Homo sapiens, UniProt Q12809); assay: Inhibition of human ERG
[25] = molecular target: T1, Growth hormone secretagogue receptor type 1; assay: Agonist activity at human GHSR expressed in CHO cells assessed as increase in ghrelin-induced [3H]IP accumulation at 1 uM after 1 hr by scintillation counting relative to ghrelin; format: functional, cell-based; in short: as §4
[26] = molecular target: Growth hormone secretagogue receptor type 1 (Rattus norvegicus, UniProt O08725); assay: as §1; format: functional, cell-based, CHO-K1
Growth hormone secretagogue receptor type 1 (Rattus norvegicus, UniProt O08725), sequence (O08725 whole entry): as the sequence (O08725 whole entry) above

[27] = Oral bioavailability in rat at 0.5 mg/kg; format: ADME, organism-based; conditions: in vivo
In short: (§5)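 Rats dosed iv at 2.0 mg/kg for clearance, MRT and Vdss. Oral dosing at 0.5 mg/kg for bioavailability (F).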

[28] = Clearance in rat at 2 mg/kg, iv; format: ADME, organism-based; parameters: dose 2 mg/kg, route intravenous; conditions: in vivo; in short: as §5
[29] = molecular target: T1, Growth hormone secretagogue receptor type 1; assay: Agonist activity at human GHSR expressed in CHO cells assessed as increase in ghrelin-induced [3H]IP accumulation at 0.1 uM after 1 hr by scintillation counting relative to ghrelin; format: functional, cell-based; in short: as §4
[30] = Mean residence time in rat at 2 mg/kg, iv; format: ADME, organism-based; parameters: dose 2 mg/kg, route intravenous; conditions: in vivo; in short: as §5
[31] = Volume of distribution at steady state in rat at 2 mg/kg, iv; format: ADME, organism-based; parameters: dose 2 mg/kg, route intravenous; conditions: in vivo, read-out: Vdss
[32] = molecular target: Growth hormone secretagogue receptor type 1 (Rattus norvegicus) (UniProt O08725); assay: Agonist activity at rat GHSR expressed in CHO cells assessed as increase in ghrelin-induced [3H]IP accumulation at 1 uM after 1 hr by scintillation counting relative to ghrelin; format: functional, cell-based; in short: as §4
[33] = molecular target: Growth hormone secretagogue receptor type 1 (Rattus norvegicus) (UniProt O08725); assay: Agonist activity at rat GHSR expressed in CHO cells assessed as increase in ghrelin-induced [3H]IP accumulation at 0.1 uM after 1 hr by scintillation counting relative to ghrelin; format: functional, cell-based; in short: as §4
[34] = Inhibition of cytochrome P450; format: ADME

T1 sequence (Q92847 whole entry): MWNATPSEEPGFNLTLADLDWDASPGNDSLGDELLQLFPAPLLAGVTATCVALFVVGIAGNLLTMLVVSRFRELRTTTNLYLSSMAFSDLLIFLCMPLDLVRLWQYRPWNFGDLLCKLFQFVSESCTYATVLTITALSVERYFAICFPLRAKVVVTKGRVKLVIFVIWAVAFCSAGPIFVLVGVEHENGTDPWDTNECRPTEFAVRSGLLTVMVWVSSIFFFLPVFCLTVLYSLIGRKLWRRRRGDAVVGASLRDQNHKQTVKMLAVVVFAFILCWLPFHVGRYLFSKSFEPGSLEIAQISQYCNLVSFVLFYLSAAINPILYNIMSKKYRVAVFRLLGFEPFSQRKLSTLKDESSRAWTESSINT

IC50 [1] [µM]	IC50 [2] [µM]	Kp [10]	Activity [11] [%]	Activity [14] [%]	Ki [15] [µM]	Ki [16] [µM]	Ki (Histamine H2 receptor) [µM]	Ki [17] [µM]	Ki [18] [µM]	Ki (D(3) dopamine receptor) [µM]	Ki [19] [µM]	Ki (D(2) dopamine receptor) [µM]	Ki [20] [µM]	Ki (Mu-type opioid receptor) [µM]	Ki [22] [µM]	Ki [23] [µM]	SMILES	Activity [21] [%]	also measured
0.0122	0.0103	0.16	-16														C[C@H]1CN(C(=O)c2ccc(-c3ccncc3)c(F)c2)CCN1C(=O)c1ccc2cc[nH]c2c1		MRT [3]: 0.7 h; clearance [4]: 32.7 mL/min/kg; remaining at 0.5 h, 1 µM [5]: 87%; IC50 [6]: 0.093 µM; Vd [7]: 1.4 L/kg; fraction unbound [8]: 0.04; Kp [9]: 2.3; Ratio (MDCK): 1.7; fraction unbound [12]: 0.04; remaining at 0.5 h, 1 µM [13]: 78%
0.012			46	45	> 10	> 10	> 10	> 10	> 10	> 10	> 10	> 10	> 10	> 10	> 10	> 10	COc1cccc(-c2ccc(C(=O)N3CCN(C(=O)c4ccc5cc[nH]c5c4)[C@@H](C)C3)cc2)c1	40	
0.042	0.045		-1														C[C@H]1CN(C(=O)c2ccc(-c3ccncc3F)c(F)c2)CCN1C(=O)c1ccc2cc[nH]c2c1		
0.0091		0.26	33	33	> 10	> 10	> 10	> 10	> 10	> 10	> 10	> 10	> 10	> 10	> 10	> 10	C[C@H]1CN(C(=O)c2ccc(-c3ccccc3F)cc2)CCN1C(=O)c1ccc2cc[nH]c2c1	24	IC50 [24]: > 10 µM; Activity [25]: 31%; IC50 [26]: 0.002 µM; bioavailability [27]: 17%; clearance [28]: 35 mL/min/kg; Activity [29]: 21%; MRT [30]: 1.9 h; Vd [31]: 3.7 L/kg; Activity [32]: 42%; Activity [33]: 41%; IC50 [34]: > 10 µM
